Assay outcomes: PubChem BioAssay, Johns Hopkins Ion Channel Center
MrgX1 allo act – human MrgX1 positive allosteric modulation, primary screen; MrgX1-HEK293, Fluo-4 calcium flux, FDSS; stronger effect = higher value; B-score at 10 µM; actives 0.63% (n = 310,000); Q96LB2;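 active = plate-corrected calcium response at least 3 library SD above typical, normal starting fluorescence, not activating the receptor alone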;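 also: compound read alongside a low EC10 to EC30 dose of BAM8-22 agonist; peak minus trough fluorescence over baseline measured at the second addition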
Target sequence (Q96LB2 whole entry, looked up): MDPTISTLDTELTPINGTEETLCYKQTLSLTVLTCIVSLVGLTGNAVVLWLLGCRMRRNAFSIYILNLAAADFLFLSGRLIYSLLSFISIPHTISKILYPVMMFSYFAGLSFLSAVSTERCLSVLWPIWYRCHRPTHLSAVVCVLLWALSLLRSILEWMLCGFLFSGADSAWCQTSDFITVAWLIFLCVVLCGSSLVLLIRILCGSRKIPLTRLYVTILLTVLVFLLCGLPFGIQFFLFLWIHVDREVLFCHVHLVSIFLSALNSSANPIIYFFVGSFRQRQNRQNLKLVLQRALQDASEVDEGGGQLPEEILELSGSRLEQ
RGS4 pot – potentiators or activators of RGS4. HEK293 M3R/inducible RGS4, carbachol calcium flux Fluo4; stronger effect = lower value. B-score at 10 µM. actives 0.92% (n = 310,000);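 active = B-score of the integrated calcium signal more than 4 SD below the library mean, with starting fluorescence not abnormally high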;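 also: negative B-score means reduced calcium response which marks RGS4 activation or potentiation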
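Also added: carbachol at ECmax as muscarinic agonist stimulus; Assay system: HEK293 cells with stable M3R and inducible RGS4; Timing: overnight RGS4 induction, 30 min dye load 37 °C, 20 min compound RT; Measured by: Fluo4-AM (2 µM) calcium-flux fluorescence, kinetic read.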
MrgX1 antag – blocks BAM8-22 activation of human MrgX1 receptor; actives 1.3% (n = 310,000); B-score at 10 µM; MRGX1-HEK293 calcium flux, Fluo-4, BAM8-22 antagonism; stronger effect = lower value;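 active = calcium-response B-score plate-corrected more than 3 library SD below zero, starting fluorescence within 5 deviations, no agonist response on first addition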;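 also: peak minus trough fluorescence over baseline after final BAM8-22 challenge near maximal dose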
MrgX1 ag – agonists of human MrgX1 receptor; actives 0.44% (n = 310,000); B-score at 10 µM; MrgX1-HEK293 cells, Fluo-4 calcium fluorescence, agonist mode; stronger effect = higher value; Q96LB2;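 active = calcium response B-score plate-corrected fluorescence ratio at least 3 library SD, with starting fluorescence B-score inside 5 SD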
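Test system: Stable human MrgX1 HEK293 cell line | Schedule: Overnight plating before 1 h dye loading | Read-out basis: Baseline-normalised fluorescence change ratio, B-scored | Detection: Kinetic calcium dye fluorescence, Fluo-4 NW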
RGS4 inh – human RGS4 inhibition; P49798; HEK293 M3R/RGS4 inducible, Fluo-4 calcium flux; stronger effect = higher value; triggered by carbachol at its EC20; B-score at 10 µM; actives 0.45% (n = 310,000); AID 463165;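 active = B-score, a plate-corrected calcium signal, over three deviations above library mean, with baseline fluorescence within five deviations of library mean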;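 also: RGS4 expression induced by doxycycline in cells with stable M3 receptor; B-score is computed from the integrated fluorescence ratio over baseline after carbachol; higher B-score means a larger calcium signal and so more RGS4 inhibition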
Target sequence (P49798 whole entry, looked up): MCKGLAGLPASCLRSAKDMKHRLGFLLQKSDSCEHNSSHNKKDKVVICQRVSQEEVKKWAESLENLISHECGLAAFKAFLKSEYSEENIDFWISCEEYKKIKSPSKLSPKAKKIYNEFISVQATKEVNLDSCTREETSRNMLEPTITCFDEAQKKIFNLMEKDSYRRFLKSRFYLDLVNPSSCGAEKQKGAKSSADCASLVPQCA
MrgX1 antag conf – reconfirmed antagonist of human MrgX1 receptor signaling | shares compounds with MrgX1 antag | MrgX1-HEK293, BAM8-22 calcium flux, Fluo-4; stronger effect = lower value | remaining BAM8-22 calcium response % of control (stronger effect = lower value), % at 10 µM | actives 19% (n = 2,300) | AID 602420;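 active = remaining agonist calcium response no higher than 100% minus 3 SD of agonist-only control wells, with starting fluorescence near control levels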;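 also: agonist BAM8-22 given at a near maximal EC90 to ECmax level; peak minus minimum fluorescence divided by baseline after agonist addition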
HEK293 Ca flux – MrgX1 antagonist counter-screen hit in parental HEK293 cells; AID 624111; shares compounds with MrgX1 antag; actives 2% (n = 4,000); Fluo-4 calcium fluorescence, FDSS; fluorescence ratio F(max-min)/F0 at 10 µM;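 active = duplicate-averaged calcium fluorescence ratio at least three times the standard deviation of buffer wells, a nonspecific response in parental cells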
HEK293 Ca counter – MrgX1 allosteric activator counter-screen hit in parental HEK293 cells; actives 0.4% (n = 4,000); shares compounds with MrgX1 antag; fluorescence ratio F(max-min)/F0 at 10 µM; AID 624114; parental HEK293 calcium flux, Fluo-4 fluorescence ratio; stronger effect = higher value;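 active = calcium fluorescence ratio, averaged over duplicates, at least 3 SD of the buffer-well ratio, meaning a nonspecific response in receptor-free cells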;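 also: untransfected parental HEK293 lacking MrgX1 used as counterscreen for MrgX1 allosteric activators; fluorescence change taken during the second addition on a kinetic imager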
HEK293 Ca cntr2 – counter-screen for MrgX1 activators: effect in parental HEK293 cells; Fluo-4 calcium fluorescence (FDSS); stronger effect = higher value; shares compounds with MrgX1 antag; actives 8.7% (n = 4,000); fluorescence ratio F(max-min)/F0 at 10 µM;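 active = calcium fluorescence ratio at least three times the spread of buffer wells, meaning a non-specific response in parental cells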
Active calls of the source: *; i = inactive; / = not tested or not shown. Shown are actives, neighbours in structure and some others; about 3.5% of the full set was active somewhere.

SMILES | MrgX1 allo act | RGS4 pot | MrgX1 antag | MrgX1 ag | RGS4 inh | MrgX1 antag conf | HEK293 Ca flux | HEK293 Ca counter | HEK293 Ca cntr2
O=C(O)CCc1ccc(-c2ccc(Cl)cc2)o1 | i | i | i | i | i | / | / | / | /
COc1ccc(-c2cc(-c3ccc(Cl)cc3)c(C#N)c(SCC(=O)O)n2)cc1 | i | i | -5.86* | i | i | i | i | i | i
C=C(C)CSc1nc(C)c(Cc2ccccc2)c(=O)[nH]1 | i | i | -6.74* | i | i | 85.2%* | i | i | i
COc1ccc(N(CC(=O)O)S(=O)(=O)c2cccnc2)cc1 | i | i | -6.8* | i | i | i | i | i | i
CCOC(=O)C1CCN(c2ncnc3c2cnn3-c2ccccc2)CC1 | i | i | -5.04* | i | i | i | i | i | i
O=S(=O)(N1CCCCC1)n1c(Cc2ccccc2)nc2ccccc21 | i | i | i | i | i | / | / | / | /
CCCOc1ccc(/C=C2/C(=O)ON=C2C)cc1OCC | i | i | i | i | i | / | / | / | /
CCOC(=O)CNC(=O)CSc1ncnc2c1cnn2-c1ccccc1 | i | i | -6.09* | i | i | i | i | i | i
C/C(=C\c1ccccc1)CN1CCN(c2ccccc2F)CC1 | i | i | i | i | i | / | / | / | /
COc1cccc(-c2nc(NC3CCCC3)c3ccccc3n2)c1O | i | i | -5.07* | i | i | 74.0%* | i | i | i
CCC(C)n1nnc2c(=O)oc3ccccc3c21 (centres undefined) | i | i | -6.47* | i | i | i | i | i | i
O=S(=O)(Nc1ccc(-c2nnc(SCc3ccc(Cl)cc3)o2)cc1)c1ccccc1 | i | i | i | i | i | / | / | / | /
COc1ccc(-c2csc(NC(=O)c3cc(C)oc3C)n2)cc1OC | i | i | -4.94* | i | i | 71.1%* | i | i | i
Cn1c(N)c(C(=O)COC(=O)[C@@H]2CCCN2S(=O)(=O)c2ccc(Cl)cc2)c(=O)n(C)c1=O | i | i | -6.06* | i | i | i | i | i | i
O=C(Nc1ccc(F)c(Cl)c1)Nc1cnccn1 | i | i | -6.16* | i | i | i | i | i | i
O=C1c2ccccc2NC(c2ccc(O)cc2)N1Cc1ccco1 (centres undefined) | i | i | i | i | i | / | / | / | /
CCOc1ccc(N2C(=O)CC(Sc3n[nH]c(-c4ccccc4)n3)C2=O)cc1 (centres undefined) | i | i | -5.02* | i | i | i | i | i | i
CCn1c(SCC(=O)N2c3ccccc3CCc3ccccc32)nc2c1c(=O)n(C)c(=O)n2C | i | i | i | i | i | / | / | / | /
CCc1noc(C)c1C(=O)N1CCN(S(=O)(=O)c2ccc(C(C)=O)cc2)CC1 | i | i | i | i | i | / | / | / | /
O=[N+]([O-])c1ccc(Cl)cc1NCC1CCCO1 (centres undefined) | i | i | i | i | i | / | / | / | /
CC1CCN(C(=O)COc2ncnc3ccccc23)CC1 | i | i | i | i | i | / | / | / | /
